A short description of the data set: Metabolic stability in Sprague-Dawley rat liver microsomes assessed as parent compound remaining incubated for 1 hrs by HPLC analysis. It is filed as ADME, Microsome. The settings on record: read-out: Stability. The gist of the method: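 Rat (Sprague-Dawley) activated liver microsome mix; compound incubated at 37 °C and sampled at 0, 15, 30 and 60 min. Unmetabolized parent quantified by HPLC.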
(In general: Microsomes from liver hold many membrane-bound enzymes, among them those of drug oxidation.)

From ChEMBL document CHEMBL5149988, “Structure-Based Design of Selective Salt-Inducible Kinase Inhibitors” (J Med Chem, 2021) come the findings set out here.

`CNc1ncc2cc(-c3ccc(-c4ncccc4F)cc3Cl)c(=O)n(C[C@H]3OC[C@H](N)CO3)c2n1`: the remaining at 1 h was over 90%.
